Substrate: O=C(CNC(=O)OCc1ccccc1)Oc1ccc([N+](=O)[O-])cc1
Experiment: Michaelis constant against papain
Details: Carica papaya
Outline: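 Papain activated 45 min at 25 °C in 50 mM phosphate pH 6.2 with 1 mM EDTA and 0.25 mM cysteine, made fresh daily. N-Cbz-Gly p-nitrophenyl ester hydrolysis at 25 °C read at 340 nm (Δε 6000 M⁻¹ cm⁻¹), corrected for nonenzymic hydrolysis. Compounds in acetonitrile or DMF, final <2.5% v/v. Reversible Ki by Lineweaver–Burk; irreversible Ki and k2 by Kitz–Wilson.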

B1: Papain (Carica papaya), P00784 (protein)
chain: MAMIPSISKLLFVAICLFVYMGLSFGDFSIVGYSQNDLTSTERLIQLFESWMLKHNKIYKNIDEKIYRFEIFKDNLKYIDETNKKNNSYWLGLNVFADMSNDEFKEKYTGSIAGNYTTTELSYEEVLNDGDVNIPEYVDWRQKGAVTPVKNQGSCGSCWAFSAVVTIEGIIKIRTGNLNEYSEQELLDCDRRSYGCNGGYPWSALQLVAQYGIHYRNTYPYEGVQRYCRSREKGPYAAKTDGVRQVQPYNEGALLYSIANQPVSVVLEAAGKDFQLYRGGIFVGPCGNKVDHAVAAVGYGPNYILIKNSWGTGWGENGYIRIKRGTGNSYGVCGLYTSSFYPVKN
Protein B1 has a Km of 10.3 µM.

Source: ChEMBL document CHEMBL1123492, “Carboxyl-modified amino acids and peptides as protease inhibitors” (J Med Chem, 1986)
